Experimental data published in ChEMBL document CHEMBL2396529, “Synthesis and anticancer mechanism investigation of dual Hsp27 and tubulin inhibitors” (J Med Chem, 2013).
Calls of active or inactive are those of the source. The rule behind the calls is not given here.

Key:
SK-BR-3 [1] = experiment: Cell cycle arrest in human SKBR3 cells assessed as accumulation at subG1 phase at […] after 24 hrs by propidium iodide staining-based FACS flow cytometric analysis (reference value: 3.23%); type: functional
SK-BR-3 [2] = experiment: Induction of apoptosis in human SKBR3 cells assessed as increase in cleaved PARP protein level at 5 to 15 nM after 24 hrs by Western blotting analysis; type: functional, cell-based
Procedure, shortened: (§1)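 SKBR-3 cells treated 24 h with 5, 10 and 15 nM against DMSO. Lysates (60 μg protein) resolved on 10% SDS-PAGE, transferred to PVDF, blocked in 5% milk/PBST and immunoblotted for cleaved caspase 3 and cleaved PARP with an HRP secondary.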

SK-BR-3 [3] = experiment: Effect on HER2 protein level human SKBR3 cells at 5 to 15 nM after 24 hrs by Western blotting analysis; type: functional, cell-based
SK-BR-3 [4] = experiment: Cell cycle arrest in human SKBR3 cells assessed as accumulation at S phase at 1 nM after 24 hrs by propidium iodide staining-based FACS flow cytometric analysis (reference value: 16.34%); type: functional
Bos taurus [5] = species on record: Bos taurus; experiment: Inhibition of bovine brain tubulin polymerization after 20 mins by spectrophotometric analysis in presence of GTP
SK-BR-3 [6] = experiment: Effect on total HSP27 protein level human SKBR3 cells at 5 to 15 nM after 24 hrs by Western blotting analysis; type: functional, cell-based
SK-BR-3 [7] = experiment: Cell cycle arrest in human SKBR3 cells assessed as accumulation at S phase at 5 nM after 24 hrs by propidium iodide staining-based FACS flow cytometric analysis (reference value: 16.34%); type: functional
SK-BR-3 [8] = experiment: Induction of HSP27 phosphorylation in human SKBR3 cells at 5 to 15 nM after 24 hrs by Western blotting analysis; type: functional, cell-based
Procedure, shortened: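 SKBR-3 cells exposed to 5, 10 and 15 nM for 24 h against DMSO, then lysed, sonicated and spun at 12000g for 10 min. 30 μg protein run on 10% SDS-PAGE and transferred to PVDF. Blocked with 5% milk in PBST, probed with specific primary antibodies and an HRP secondary. pHsp27 bands quantified and normalised to β-actin.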

SK-BR-3 [9] = experiment: Cell cycle arrest in human SKBR3 cells assessed as accumulation at subG1 phase at 50 nM after 24 hrs by propidium iodide staining-based FACS flow cytometric analysis (reference value: 3.23%); type: functional
SK-BR-3 [10] = experiment: Cell cycle arrest in human SKBR3 cells assessed as accumulation at G1 phase at 1 nM after 24 hrs by propidium iodide staining-based FACS flow cytometric analysis (reference value: 69.63%); type: functional
SK-BR-3 [11] = experiment: Induction of apoptosis in human SKBR3 cells assessed as increase in cleaved caspase-3 protein level at 5 to 15 nM after 24 hrs by Western blotting analysis; type: functional, cell-based; procedure, shortened: as §1
SK-BR-3 [12] = experiment: Cell cycle arrest in human SKBR3 cells assessed as accumulation at S phase at 50 nM after 24 hrs by propidium iodide staining-based FACS flow cytometric analysis (reference value: 16.34%); type: functional
SK-BR-3 [13] = experiment: Cell cycle arrest in human SKBR3 cells assessed as accumulation at G1 phase at 5 nM after 24 hrs by propidium iodide staining-based FACS flow cytometric analysis (reference value: 69.63%); type: functional
SK-BR-3 [14] = experiment: Cell cycle arrest in human SKBR3 cells assessed as accumulation at G2/M phase at 50 nM after 24 hrs by propidium iodide staining-based FACS flow cytometric analysis (reference value: 10.77%); type: functional
SK-BR-3 [15] = experiment: Cell cycle arrest in human SKBR3 cells assessed as accumulation at G2/M phase at 5 nM after 24 hrs by propidium iodide staining-based FACS flow cytometric analysis (reference value: 10.77%); type: functional
SK-BR-3 [16] = experiment: Effect on EIF4E protein level human SKBR3 cells at 5 to 15 nM after 24 hrs by Western blotting analysis; type: functional, cell-based
SK-BR-3 [17] = experiment: Effect on STAT3 protein level human SKBR3 cells at 5 to 15 nM after 24 hrs by Western blotting analysis; type: functional, cell-based
SK-BR-3 [18] = experiment: Cell cycle arrest in human SKBR3 cells assessed as accumulation at subG1 phase at 1 nM after 24 hrs by propidium iodide staining-based FACS flow cytometric analysis (reference value: 3.23%); type: functional
SK-BR-3 [19] = experiment: Cell cycle arrest in human SKBR3 cells assessed as accumulation at G1 phase at […] after 24 hrs by propidium iodide staining-based FACS flow cytometric analysis (reference value: 69.63%); type: functional
SK-BR-3 [20] = experiment: Antiproliferative activity against human SKBR3 cells after 48 hrs by MTT assay; type: functional, cell-based; conditions: SK-BR-3, 48 h
Procedure, shortened: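 MTT assay on SKBR-3 cells (RPMI 1640, 10% heat-inactivated FBS, 37 °C, 5% CO2), seeded 24 h before dosing, then exposed 48 h to a concentration series in DMSO (final ≤0.1%) with vehicle-matched controls. Afterwards 0.5 mg/mL MTT for 2 h, formazan dissolved in DMSO, A570 read, six replicates. IC50 from nonlinear regression.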

SK-BR-3 [21] = experiment: Effect on HSP70 protein level human SKBR3 cells at 5 to 15 nM after 24 hrs by Western blotting analysis; type: functional, cell-based
SK-BR-3 [22] = experiment: Cell cycle arrest in human SKBR3 cells assessed as accumulation at subG1 phase at 5 nM after 24 hrs by propidium iodide staining-based FACS flow cytometric analysis (reference value: 3.23%); type: functional
SK-BR-3 [23] = experiment: Cell cycle arrest in human SKBR3 cells assessed as accumulation at G1 phase at 50 nM after 24 hrs by propidium iodide staining-based FACS flow cytometric analysis (reference value: 69.63%); type: functional
SK-BR-3 [24] = experiment: Cell cycle arrest in human SKBR3 cells assessed as accumulation at G2/M phase at […] after 24 hrs by propidium iodide staining-based FACS flow cytometric analysis (reference value: 10.77%); type: functional
SK-BR-3 [25] = experiment: Cell cycle arrest in human SKBR3 cells assessed as accumulation at G2/M phase at 1 nM after 24 hrs by propidium iodide staining-based FACS flow cytometric analysis (reference value: 10.77%); type: functional
SK-BR-3 [26] = experiment: Cell cycle arrest in human SKBR3 cells assessed as accumulation at S phase at […] after 24 hrs by propidium iodide staining-based FACS flow cytometric analysis (reference value: 16.34%); type: functional
Bos taurus [27] = species on record: Bos taurus; experiment: Inhibition of bovine brain tubulin polymerization at 1 uM after 15 mins by spectrophotometric analysis relative to control in presence of GTP
[28] = biological target: Heat shock protein beta-1 (Homo sapiens) (UniProt P04792); experiment: Inhibition of HSP27 (unknown origin) assessed as increase in DTT-induced insulin B chain aggregation at 10 uM incubated for 5 mins prior to DTT-treatment measured after 30 mins by spectrophotometric analysis relative to control
Bos taurus [29] = species on record: Bos taurus; experiment: Inhibition of bovine brain tubulin polymerization at 10 nM after 15 mins by spectrophotometric analysis relative to control in presence of GTP
Bos taurus [30] = species on record: Bos taurus; experiment: Inhibition of bovine brain tubulin polymerization at 100 nM after 15 mins by spectrophotometric analysis relative to control in presence of GTP

Chain of Heat shock protein beta-1 (Homo sapiens) (P04792 whole entry): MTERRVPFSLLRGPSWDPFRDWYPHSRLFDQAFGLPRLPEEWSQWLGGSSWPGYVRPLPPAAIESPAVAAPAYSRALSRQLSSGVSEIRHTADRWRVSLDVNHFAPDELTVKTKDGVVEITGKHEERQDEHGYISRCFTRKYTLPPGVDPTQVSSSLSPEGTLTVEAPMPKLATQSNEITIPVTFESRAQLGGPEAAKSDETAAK

inhibition (Bos taurus [5]) | IC50 (SK-BR-3 [20]) [nM] | Compound | Activity (SK-BR-3 [1]) [%] | Activity (SK-BR-3 [2]) | Activity (SK-BR-3 [3]) | Activity (SK-BR-3 [4]) [%] | Activity (SK-BR-3 [7]) [%] | Activity (SK-BR-3 [8]) | Activity (SK-BR-3 [10]) [%] | Activity (SK-BR-3 [11]) | Activity (SK-BR-3 [13]) [%] | Activity (SK-BR-3 [15]) [%] | Activity (SK-BR-3 [16]) | Activity (SK-BR-3 [17]) | Activity (SK-BR-3 [18]) [%] | Activity (SK-BR-3 [19]) [%] | Activity (SK-BR-3 [21]) | Activity (SK-BR-3 [22]) [%] | Activity (SK-BR-3 [24]) [%] | Activity (SK-BR-3 [25]) [%] | also measured
Dose-dependent effect | 1.21 | COc1ccc(OC)c(COc2cc(NC(=O)c3ccc(I)cc3)ccc2N(C)S(C)(=O)=O)c1 | 22.02 | Active | inactive | 8.45 | 9.51 | Active | 66.68 | Active | 51.84 | 13.76 | inactive | inactive | 14.73 | 60.08 | inactive | 24.27 | 8.1 | 9.24 | Activity (SK-BR-3 [6]): inactive; Activity (SK-BR-3 [9]): 32.88%; Activity (SK-BR-3 [12]): 11.39%; Activity (SK-BR-3 [14]): 24.32%; Activity (SK-BR-3 [23]): 31.22%; Activity (SK-BR-3 [26]): 9.49%; inhibition (Bos taurus [27]): 64%; inhibition [28]: 27%
Dose-dependent effect | 2.56 | COc1ccc(C(=O)Nc2ccc(N(C)S(C)(=O)=O)c(OCc3cc(OC)ccc3OC)c2)cc1 | 27.43 | Active | inactive | 8.71 | 8.83 | Active | 61.21 | Active | 32.02 | 25.47 | inactive | inactive | 17.1 | 34.91 | inactive | 33.54 | 28.57 | 12.78 | inhibition (Bos taurus [29]): 5%; Activity (SK-BR-3 [26]): 8.92%; inhibition (Bos taurus [27]): 66%; inhibition [28]: 9%; inhibition (Bos taurus [30]): 19%
